{
  "source": "ChEMBL document CHEMBL3526035",
  "about": "“Role of the intestinal peptide transporter PEPT1 in oseltamivir absorption: in vitro and in vivo studies” (Drug Metab Dispos, 2012)",
  "key": {"[1]": {"test": "Cmax in juvenile fasted Sprague-Dawley rat at 30 mg/kg, po administered as water solution by HPLC-tandem mass spectrometry", "assay_type": "ADME, organism-based", "design": "dose 30 mg/kg, route oral", "conditions": "in vivo; call rule not given here", "outline": "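7-day-old Sprague-Dawley pups (9.7-18.9 g, both sexes), 15 per group. Given 30 mg/kg by oral gavage (10 ml/kg); breast-fed pups stayed with dams, fasted pups were removed 8 h before dosing. Blood taken by cardiac puncture under isoflurane at 0.25, 0.5, 1, 2 and 5 h, n=3 per time point (composite design). Dichlorvos-treated plasma assayed by LC-MS/MS; AUC0-5h by noncompartmental analysis.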"}, "[2]": {"test": "AUC(0 to infinity) in adult fed Sprague-Dawley rat at 30 mg/kg, po administered as solution in bovine milk by HPLC-tandem mass spectrometry", "assay_type": "ADME, organism-based", "design": "time infinity, dose 30 mg/kg, route oral", "conditions": "in vivo", "outline": "(§1)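 Sprague-Dawley males, 7-8 weeks, 243-283 g, jugular-cannulated, 3 days' recovery; fed (chow ad libitum). Single oral dose of 30 mg/kg (free base) at 10 ml/kg; 3 rats/group. Jugular blood taken at 0.25-24 h into K2EDTA with dichlorvos, kept on ice. Plasma analysed by validated LC-MS/MS (0.1-500 μg/l). Noncompartmental analysis; AUC by linear trapezoid, AUC0-∞ extrapolated using λz.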"}, "[3]": {"test": "Drug uptake in CHOK1 cells at 5 to 100 uM after 10 mins by HPLC coupled with radiodetection analysis", "assay_type": "ADME, cell-based, Cricetulus griseus", "conditions": "chinese hamster, cho-k1, 10 min"}, "[4]": {"test": "Drug excretion in healthy human urine assessed as unchanged drug level at 150 mg, po administered as single dose by HPLC-tandem mass spectrometry under fasting conditions", "assay_type": "ADME, organism-based", "conditions": "read-out: Drug excretion", "outline": "(§2)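 Open-label crossover in 18 healthy volunteers (9 male, 9 female, mean age 26). Each received marketed oseltamivir 150 mg orally, once fasted from midnight and once after a high-fat, high-calorie breakfast, with a 7-10 day washout. Plasma and urine collected over 0-72 h and analysed by HPLC-MS/MS. AUC and Cmax compared after log transformation.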"}, "[5]": {"test": "Tmax in juvenile fasted Sprague-Dawley rat at 30 mg/kg, po administered as water solution by HPLC-tandem mass spectrometry", "assay_type": "ADME, organism-based", "design": "dose 30 mg/kg, route oral", "conditions": "in vivo", "outline": "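Seven-day-old Sprague-Dawley pups, males and females, 15 per group, were gavaged with 30 mg/kg (10 ml/kg). Breast-fed pups stayed with their dams; fasted pups were removed from 8 h predose through 5 h. Cardiac blood was drawn under isoflurane at 0.25, 0.5, 1, 2 and 5 h (composite, n=3/time point), with dichlorvos added. Plasma was analyzed by HPLC-MS/MS and Tmax read graphically.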"}, "[6]": {"test": "Cmax in adult fasted Sprague-Dawley rat at 30 mg/kg, po administered as water solution by HPLC-tandem mass spectrometry", "assay_type": "ADME, organism-based", "design": "dose 30 mg/kg, route oral", "conditions": "in vivo", "outline": "(§3)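 Adult cannulated Sprague-Dawley rats, fasted (from 6 h predose) or fed, dosed orally at 30 mg/kg (10 ml/kg), 3 per group. Serial jugular plasma with dichlorvos stabilisation, measured by LC-MS/MS. Cmax read graphically from the concentration-time profile.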"}, "[7]": {"test": "Cmax in adult fasted Sprague-Dawley rat at 30 mg/kg, po administered as solution in bovine milk by HPLC-tandem mass spectrometry", "assay_type": "ADME, organism-based", "design": "dose 30 mg/kg, route oral", "conditions": "in vivo", "outline": "as §3"}, "[8]": {"test": "Cmax in adult fed Sprague-Dawley rat at 30 mg/kg, po administered as 125 mM aqueous Gly-Sar solution by HPLC-tandem mass spectrometry", "assay_type": "ADME, organism-based", "design": "dose 30 mg/kg, route oral", "conditions": "in vivo", "outline": "as §3"}, "[9]": {"test": "AUC(0 to 24 hrs) in healthy human at 150 mg, po administered as single dose by HPLC-tandem mass spectrometry under fed conditions", "assay_type": "ADME, organism-based", "design": "time < 24 hr, dose 150 mg, route oral", "conditions": "plasma", "outline": "as §2"}, "[10]": {"test": "Cmax in healthy human at 150 mg, po administered as single dose by HPLC-tandem mass spectrometry under fasting conditions", "assay_type": "ADME, organism-based", "design": "dose 150 mg, route oral", "conditions": "in vivo", "outline": "as §2"}, "[11]": {"test": "Drug uptake in CHOK1 cells at pH 5 by HPLC coupled with radiodetection analysis", "assay_type": "ADME, cell-based, Cricetulus griseus", "conditions": "chinese hamster, cho-k1, pH 5"}, "[12]": {"test": "Tmax in adult fasted Sprague-Dawley rat at 30 mg/kg, po administered as water solution by HPLC-tandem mass spectrometry", "assay_type": "ADME, organism-based", "design": "dose 30 mg/kg, route oral", "conditions": "in vivo", "outline": "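Male Sprague-Dawley rats (7–8 weeks, 243–283 g) had jugular-vein cannulas and 3 days' recovery. Fasting ran from 6 h predose through the 6 h study. Three rats per vehicle received 30 mg/kg oral (10 ml/kg). Blood was sampled 0.25–6 h into K2EDTA tubes with dichlorvos. Plasma was assayed by HPLC-MS/MS (0.1–500 µg/l). Tmax was read graphically (noncompartmental).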"}, "[13]": {"test": "Renal clearance in healthy human at 150 mg, po administered as single dose by HPLC-tandem mass spectrometry under fed conditions", "assay_type": "ADME, organism-based, Kidney", "conditions": "in vivo", "outline": "(§4)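 Open-label crossover food-effect study in 18 healthy volunteers (9 male, 9 female, mean age 26). Each received a single 150 mg oral dose of the marketed formulation, once fasting from midnight and once after a high-fat, high-calorie breakfast, separated by a 7–10 day washout. Plasma and urine were collected over 0–72 h and assayed by HPLC-MS/MS for oseltamivir and carboxylate.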"}, "[14]": {"test": "AUC(0 to infinity) in adult fed Sprague-Dawley rat at 30 mg/kg, po administered as 125 mM aqueous Gly-Sar solution by HPLC-tandem mass spectrometry", "assay_type": "ADME, organism-based", "design": "time infinity, dose 30 mg/kg, route oral", "conditions": "plasma", "outline": "as §1"}, "[15]": {"test": "Terminal half life in healthy human at 150 mg, po administered as single dose by HPLC-tandem mass spectrometry under fasting conditions", "assay_type": "ADME, organism-based", "conditions": "in vivo, read-out: beta t1/2 (converted)", "outline": "as §4"}, "[16]": {"test": "AUC(0 to infinity) in adult fed Sprague-Dawley rat at 30 mg/kg, po administered as water solution by HPLC-tandem mass spectrometry", "assay_type": "ADME, organism-based", "design": "time infinity, dose 30 mg/kg, route oral", "conditions": "plasma", "outline": "as §1"}, "[17]": {"test": "AUC(0 to infinity) in healthy human at 150 mg, po administered as single dose by HPLC-tandem mass spectrometry under fed conditions", "assay_type": "ADME, organism-based", "design": "dose 150 mg, time infinity, route oral", "conditions": "plasma", "outline": "as §2"}, "[18]": {"test": "Drug uptake in CHOK1 cells at 100 uM after 10 mins by HPLC coupled with radiodetection analysis in presence of PEPT1 inhibitor valacyclovir", "assay_type": "ADME, cell-based, Cricetulus griseus", "conditions": "chinese hamster, cho-k1, 10 min", "outline": "(§5)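 CHO-K1 cells held in KH buffer at pH 6. Incubated 10 min with [14C]oseltamivir at 100 μM, either with 20 mM Trp-Gly, valacyclovir or cefadroxil, or at 4°C (on ice) against 37°C. Quenched with ice-cold PBS-0.2% BSA, washed, lysed in 1% Triton X-100 at 60°C. Lysate counted by scintillation and normalised to BCA protein. Three experiments, each point in triplicate.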"}, "[19]": {"test": "Drug uptake in CHOK1 cells expressing human PEPT1 at 100 uM after 10 mins by HPLC coupled with radiodetection analysis in presence of PEPT1 inhibitor cefadroxil", "assay_type": "ADME, cell-based, Cricetulus griseus", "conditions": "chinese hamster, cho-k1, 10 min", "outline": "(§6)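 CHO-PEPT1 and parental CHO-K1 cells were washed in KH/MES buffer, then incubated 10 min at 37°C, pH 6, with 100 µM [14C]oseltamivir alone or with 20 mM of the inhibitor. The pH was readjusted after additions. Uptake was quenched with ice-cold PBS-BSA and cells were washed and lysed in 1% Triton X-100. Lysate radioactivity was normalized to BCA protein. Three experiments on separate days, triplicate wells.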"}, "[20]": {"test": "Drug uptake in CHOK1 cells at 100 uM after 10 mins by HPLC coupled with radiodetection analysis in presence of PEPT1 inhibitor cefadroxil", "assay_type": "ADME, cell-based, Cricetulus griseus", "conditions": "chinese hamster, cho-k1, 10 min", "outline": "as §5"}, "[21]": {"test": "Drug uptake in CHOK1 cells expressing human PEPT1 at 100 uM after 10 mins by HPLC coupled with radiodetection analysis in presence of PEPT1 inhibitor Trp-Gly", "assay_type": "ADME, cell-based, Cricetulus griseus", "conditions": "chinese hamster, cho-k1, 10 min", "outline": "as §6"}},
  "data": [
    {"compound": "CCC(CC)O[C@@H]1C=C(C(=O)O)C[C@H](N)[C@H]1NC(C)=O", "note": "[OSELTAMIVIR CARBOXYLATE]", "values": [
      {"measurement": "Cmax", "setting": "[1]", "result": 3100, "unit": "ng/mL"},
      {"measurement": "AUC(0-inf)", "setting": "[2]", "result": 6340, "unit": "ng·h/mL"},
      {"measurement": "Drug uptake", "setting": "[3]", "result": "Active"},
      {"measurement": "dose excreted", "setting": "[4]", "result": 58.5, "unit": "%"},
      {"measurement": "Tmax", "setting": "[5]", "result": 2, "unit": "h"},
      {"measurement": "Cmax", "setting": "[6]", "result": 2290, "unit": "ng/mL"},
      {"measurement": "Cmax", "setting": "[7]", "result": 1630, "unit": "ng/mL"},
      {"measurement": "Cmax", "setting": "[8]", "result": 693, "unit": "ng/mL"},
      {"measurement": "AUC(0-t) at 24 h", "setting": "[9]", "result": 5060, "unit": "ng·h/mL"},
      {"measurement": "Cmax", "setting": "[10]", "result": 551, "unit": "ng/mL"},
      {"measurement": "Drug uptake", "setting": "[11]", "result": "Active"},
      {"measurement": "Tmax", "setting": "[12]", "result": 1.08, "unit": "h"},
      {"measurement": "CL renal", "setting": "[13]", "result": 218, "unit": "mL/min"},
      {"measurement": "AUC(0-inf)", "setting": "[14]", "result": 4870, "unit": "ng·h/mL"},
      {"measurement": "half-life", "setting": "[15]", "result": 6.87, "unit": "h"},
      {"measurement": "AUC(0-inf)", "setting": "[16]", "result": 5290, "unit": "ng·h/mL"},
      {"measurement": "AUC(0-inf)", "setting": "[17]", "result": 6070, "unit": "ng·h/mL"}
    ]},
    {"compound": "CCOC(=O)C1=C[C@@H](OC(CC)CC)[C@H](NC(C)=O)[C@@H](N)C1", "note": "[OSELTAMIVIR]", "values": [
      {"measurement": "Drug uptake", "setting": "[18]", "result": "Not Active"},
      {"measurement": "Cmax", "setting": "[1]", "result": 10500, "unit": "ng/mL"},
      {"measurement": "AUC(0-inf)", "setting": "[2]", "result": 2810, "unit": "ng·h/mL"},
      {"measurement": "Drug uptake", "setting": "[3]", "result": "Active"},
      {"measurement": "dose excreted", "setting": "[4]", "result": 3.09, "unit": "%"},
      {"measurement": "Drug uptake", "setting": "[19]", "result": "Not Active"},
      {"measurement": "Tmax", "setting": "[5]", "result": 0.5, "unit": "h"},
      {"measurement": "Cmax", "setting": "[6]", "result": 1690, "unit": "ng/mL"},
      {"measurement": "Drug uptake", "setting": "[20]", "result": "Not Active"},
      {"measurement": "Cmax", "setting": "[7]", "result": 1630, "unit": "ng/mL"},
      {"measurement": "Cmax", "setting": "[8]", "result": 926, "unit": "ng/mL"},
      {"measurement": "AUC(0-t) at 24 h", "setting": "[9]", "result": 280, "unit": "ng·h/mL"},
      {"measurement": "Cmax", "setting": "[10]", "result": 124, "unit": "ng/mL"},
      {"measurement": "Drug uptake", "setting": "[11]", "result": "Active"},
      {"measurement": "Tmax", "setting": "[12]", "result": 0.83, "unit": "h"},
      {"measurement": "CL renal", "setting": "[13]", "result": 385, "unit": "mL/min"},
      {"measurement": "AUC(0-inf)", "setting": "[14]", "result": 2840, "unit": "ng·h/mL"},
      {"measurement": "half-life", "setting": "[15]", "result": 1.61, "unit": "h"},
      {"measurement": "AUC(0-inf)", "setting": "[16]", "result": 2510, "unit": "ng·h/mL"},
      {"measurement": "AUC(0-inf)", "setting": "[17]", "result": 287, "unit": "ng·h/mL"},
      {"measurement": "Drug uptake", "setting": "[21]", "result": "Not Active"}
    ]}
  ]
}
